In data set [1] the test system is dengue virus type 2. The data set can be described thus: Inhibition of DENV2 NS2B-NS3 protease assessed as residual activity up to 200 uM using Benzoyl-Nle-Lys-Arg-Arg-AMC as substrate preincubated for 3 mins followed by substrate addition by fluorescence spectrophotometer.
Data set [2] has as its system Dengue virus. The data set can be described thus: Inhibition of DENV2 NS2B-NS3 protease assessed as residual activity at 16 uM using Benzoyl-Nle-Lys-Arg-Arg-AMC as substrate preincubated for 3 mins followed by substrate addition by fluorescence spectrophotometer.
Data set [3] is described as follows: Inhibition of DENV2 NS2B-NS3 protease using Benzoyl-Nle-Lys-Arg-Arg-AMC as substrate preincubated for 3 mins followed by substrate addition by fluorescence spectrophotometer. Set-up: species or system Dengue virus. The procedure, abridged: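 Plasmid-expressed DENV-2 NS2B-NS3 protease was assayed at 37 °C, pH 9.0 (50 mM Tris-HCl, 10 mM NaCl, 20% glycerol, 1 mM CHAPS, 0.04% NaN3). Inhibitor at graded concentrations was preincubated 3 min before 33 µM substrate was added, and fluorescence was read at 356/438 nm. IC50 was derived from remaining activity (vehicle = 100%) versus concentration, as the mean of triplicates.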

The subject of data set [4] is dengue virus type 2. The data set can be described thus: Inhibition of DENV2 NS2B-NS3 protease assessed as residual activity at 15 uM using Benzoyl-Nle-Lys-Arg-Arg-AMC as substrate preincubated for 3 mins followed by substrate addition by fluorescence spectrophotometer.
The test system of data set [5] is dengue virus type 2. The data set can be described thus: Antiviral activity against DENV2 infected Vero E6 cells assessed as reduction in viral titer after 48 hrs by plaque assay. In kind it is functional, Vero C1008. To be noted: Huh-7, 48 h, in the assay text read “Huh-7” for “Vero E6”. Summed up: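 Huh-7 cells (10^4/well) were infected with wild-type DENV-2 at MOI 1. Non-toxic compound concentrations were added 1 h later, and cells were incubated 48 h at 37 °C, in triplicate. Virus yield in the supernatant was titred on Vero E6 cells with 10^-1 to 10^-6 dilutions, 7-day plaque development, formaldehyde fixation and crystal violet staining. Titer reduction was judged against an untreated control.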

Data set [6] can be described thus: Cytotoxicity against human HuH7 cells after 48 hrs by cell-titer glo luminescent viability assay. In kind it is cell-based, Huh-7.
The subject of data set [7] is Dengue virus. Kind of data set: Inhibition of DENV2 NS2B-NS3 protease assessed as residual activity at 200 uM using Benzoyl-Nle-Lys-Arg-Arg-AMC as substrate preincubated for 3 mins followed by substrate addition by fluorescence spectrophotometer.
The test system of data set [8] is Dengue virus. Kind of data set: Inhibition of DENV2 NS2B-NS3 protease assessed as residual activity at 20 uM using Benzoyl-Nle-Lys-Arg-Arg-AMC as substrate preincubated for 3 mins followed by substrate addition by fluorescence spectrophotometer.

In general, pIC50 refers to −log10 of the IC50, conventionally taken in molar units. A higher pIC50 goes with a low IC50. By pEC50 is commonly meant the negative decadic logarithm of the EC50, by convention in mol/L. A word on the CC50: it is the concentration that lowers cell viability or growth by half. Low readings indicate greater toxicity to the cells, high ones lower toxicity to the cells.

pEC50, pIC50: −log10 of the molar value. Peptide text beside a SMILES is read from it. * marks the point of attachment. pNA = O=[N+]([O-])c1ccc(N*)cc1

`O=C1[C@@H]2CCCN2[C@H](c2ccc(C(F)(F)F)cc2)N1c1ccc([N+](=O)[O-])cc1`: the Activity in data set [1] was greater than 50%.

As to `O=C1[C@@H]2CCCN2CN1c1ccc([N+](=O)[O-])cc1`, in data set [2], the Activity came to 61%.

Regarding `CC[C@H]1N(c2ccc([N+](=O)[O-])cc2)C(=O)[C@@H]2CCCN21`, in data set [2], the Activity worked out at 40%.

With `O=C1[C@@H]2CCCN2[C@@H](c2ccc([N+](=O)[O-])cc2)N1c1ccc([N+](=O)[O-])cc1`, the pIC50 in data set [3] was 5.92. The Activity in data set [4] is 32%. In data set [5], the pEC50 was 4.40. The CC50 at 48 h in data set [6] was greater than 100 µM.

With `COc1ccc([C@H]2N(c3ccc([N+](=O)[O-])cc3)C(=O)[C@@H]3CCCN32)cc1`, in data set [1], the Activity was greater than 50%.

In the case of `C[C@H]1N(c2ccc([N+](=O)[O-])cc2)C(=O)[C@@H]2CCCN21`, the Activity in data set [2] worked out at 58%.

Turning to `O=C1[C@@H]2CCCN2[C@@H](c2ccc(C(F)(F)F)cc2)N1c1ccc([N+](=O)[O-])cc1`, the Activity in data set [1] is greater than 50%.

For `CC(C)[C@H]1N(c2ccc([N+](=O)[O-])cc2)C(=O)[C@@H]2CCCN21`, the Activity in data set [2] was 66%.

For `O=C1[C@@H]2CCCN2[C@@H](c2ccc(Cl)cc2)N1c1ccc([N+](=O)[O-])cc1`, the Activity in data set [1] is greater than 50%.

`O=C1[C@@H]2CCCN2[C@@H](Cc2ccc([N+](=O)[O-])cc2)N1c1ccc([N+](=O)[O-])cc1`: the Activity in data set [1] is greater than 50%.

Regarding `O=C1[C@@H]2CCCN2[C@H](c2ccc(Cl)cc2)N1c1ccc([N+](=O)[O-])cc1`, in data set [1], the Activity was greater than 50%.

Turning to `O=C1[C@@H]2CCCN2[C@@H](c2ccccc2)N1c1ccc([N+](=O)[O-])cc1`, in data set [7], the Activity worked out at 33%.

Take `CC(C)c1ccc([C@H]2N(c3ccc([N+](=O)[O-])cc3)C(=O)[C@@H]3CCCN32)cc1`: the Activity in data set [1] was greater than 50%.

With `O=C1[C@@H]2CCCN2[C@H](c2ccc([N+](=O)[O-])cc2)N1c1ccc([N+](=O)[O-])cc1`, the Activity in data set [1] is greater than 50%.

In the case of `O=C1[C@@H]2CCCN2[C@@H](c2cccc([N+](=O)[O-])c2)N1c1ccc([N+](=O)[O-])cc1`, the Activity in data set [1] is greater than 50%.

As for `O=C1[C@@H]2CCCN2[C@@H](Cc2ccccc2)N1c1ccc([N+](=O)[O-])cc1`, the Activity in data set [8] came out at 58%.

In turn, `CSCC[C@H](N)C(=O)N1CCC[C@H]1C(=O)Nc1ccc([N+](=O)[O-])cc1` (H-Met-Pro-pNA) had a pIC50 in data set [3] of 5.92. For the same molecule, in data set [5], the pEC50 was 4.41. This molecule also showed a CC50 at 48 h in data set [6] greater than 100 µM.

The values above are taken from ChEMBL document CHEMBL4041495, “Identification of fused bicyclic derivatives of pyrrolidine and imidazolidinone as dengue virus-2 NS2B-NS3 protease inhibitors” (Eur J Med Chem, 2017).
